Compound activity (PubChem)
ERAP1 inh: ERAP1 (human) enzyme inhibition. recombinant ERAP1, Leu-AMC fluorescence, 60 min. inhibition, % at 10.7 µM. 340,000 tested, 0.15% active. AID 652197;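 active = mean replicate inhibition of at least 30%, or all replicates individually reaching that 30% level; inactive = mean below 30% and not every replicate reaching it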;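 note: 0% = neutral control wells and 100% = L-leucinethiol positive control wells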
Target sequence (Q9NZ08 whole entry, looked up): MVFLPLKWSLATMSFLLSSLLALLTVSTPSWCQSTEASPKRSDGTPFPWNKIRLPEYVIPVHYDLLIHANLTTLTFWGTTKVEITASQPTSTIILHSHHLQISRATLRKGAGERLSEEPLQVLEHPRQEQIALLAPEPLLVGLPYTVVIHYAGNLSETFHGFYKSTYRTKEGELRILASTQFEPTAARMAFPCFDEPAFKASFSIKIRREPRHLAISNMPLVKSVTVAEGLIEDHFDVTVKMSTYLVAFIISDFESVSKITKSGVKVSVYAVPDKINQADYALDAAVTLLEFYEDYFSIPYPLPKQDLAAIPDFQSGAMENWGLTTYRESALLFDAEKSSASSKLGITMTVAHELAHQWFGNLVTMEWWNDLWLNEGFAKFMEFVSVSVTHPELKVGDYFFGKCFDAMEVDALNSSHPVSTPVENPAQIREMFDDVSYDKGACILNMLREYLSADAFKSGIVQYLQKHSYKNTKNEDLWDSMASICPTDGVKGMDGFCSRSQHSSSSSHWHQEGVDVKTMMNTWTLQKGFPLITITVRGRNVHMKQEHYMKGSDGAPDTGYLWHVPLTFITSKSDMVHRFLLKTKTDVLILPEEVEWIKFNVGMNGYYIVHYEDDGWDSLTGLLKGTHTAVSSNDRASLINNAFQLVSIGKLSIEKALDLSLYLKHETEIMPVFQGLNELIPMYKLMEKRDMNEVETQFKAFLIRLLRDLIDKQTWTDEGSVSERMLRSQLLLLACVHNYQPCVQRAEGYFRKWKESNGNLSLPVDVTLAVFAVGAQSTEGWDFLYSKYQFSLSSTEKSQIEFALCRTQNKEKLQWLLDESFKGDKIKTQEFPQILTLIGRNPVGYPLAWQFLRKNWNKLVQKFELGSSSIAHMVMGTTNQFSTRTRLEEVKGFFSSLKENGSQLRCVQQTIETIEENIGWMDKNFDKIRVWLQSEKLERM
CAL PDZ FP-1: blocks peptide binding to the human CAL PDZ domain; AID 602252; purified CAL PDZ, TMR-peptide fluorescence polarization, 1 h; inhibition, % at 24.9 µM; 300,000 tested, 0.92% active;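 active = mean inhibition of at least 30% with at least half of replicates also reaching 30%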;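 note: 0% = DMSO neutral control and 100% = excess unlabeled competitor peptide PRC23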
PDI turbidity: blocks human protein disulfide isomerase activity; P07237; PDI insulin aggregation turbidity, A650, 90 min; inhibition, % at 10 µM; 350,000 tested, 0.052% active; AID 588391;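 active = mean inhibition across replicates of 30% or more, whatever share of single replicates reach that level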
CAL PDZ FP-2: blocks peptide binding to human CAL PDZ domain | Q9HD26 | purified CAL PDZ, TMR-peptide fluorescence polarization, 1 h | inhibition, % at 20 µM | 330,000 tested, 0.02% active;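 active = highest replicate inhibition of at least 40%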;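 note: plate controls were DMSO neutral control wells for no effect and unlabeled competitor peptide control wells for full effect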
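material = purified tagged CAL PDZ domain construct (CerCALP) | compound dosing = 20 µM, one dose | times = 1 h at RT | measured by = fluorescence polarization from S- and P-plane intensities, G-factor corrected | read-out = inhibition from polarization loss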
ERp5 block: inhibitors of human ERp5. inhibition, % at 9.99 µM. 350,000 tested, 0.05% active. ERp5 insulin aggregation, absorbance 650 nm, 90 min. Q15084;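 active = mean replicate inhibition above about 25%, with every replicate also reaching it, limit read from the data, passing the limit was not always enough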
Rin1 Abl inh: human Rin1-Abl interaction inhibition. P00519+Q13671. inhibition, % at 7.35 µM. TR-FRET Rin1/Abl binding, biochemical. AID 588664. 360,000 tested, 0.4% active; in the data active = inhibition above about 5%, passing the limit was not always enough
Numbers without * were called inactive; nt = no result given; + = active, no number. An excerpt weighted towards active compounds, which were near 1.1% of everything screened.

SMILES	ERAP1 inh	CAL PDZ FP-1	PDI turbidity	CAL PDZ FP-2	ERp5 block	Rin1 Abl inh
COc1ccc(CN2CCC(n3nccc3NC(=O)C3CC3)CC2)c(OC)c1OC	4	71*	9	0	2	0
O=C(C[C@@H]1CC[C@@H](NC(=O)CN2CCOCC2)[C@@H](CO)O1)NCCc1ccccc1	0	nt	nt	nt	1	nt
COc1ccc(NC(=O)Nc2c[nH]c(=O)[nH]c2=O)cc1	-3	59*	10	-1	-1	1
COc1ccc(OCC(O)CN(C)C(=O)/C=C/c2cccc([N+](=O)[O-])c2)cc1 (centres undefined)	3	86*	-7	-2	0	-2
CC1CCCCC1NC(=O)COC(=O)c1ccc(N(C)C)cc1 (centres undefined)	nt	0	10	-3	nt	-3
O=C(CN1CCN(c2ccccc2F)CC1)NC(=O)NCc1ccco1	0	44*	3	0	-1	2
O=C1C=C(c2ccccc2)C(c2ccccc2)C1 (centres undefined)	-7	nt	11	48*	-13	1
COC(=O)c1ccc(=O)c2nc3/c(=C/O)c(O)cc(=O)c3[nH]c12	3	-1	nt	3	5	38*
Cc1noc(C)c1NC(=O)N(C)C[C@@H]1Oc2ccc(N(C)C)cc2C(=O)N([C@@H](C)CO)C[C@H]1C	0	nt	nt	nt	1	nt
C[C@@H]1CN([C@H](C)CO)C(=O)Cc2cc(N(C)C)ccc2O[C@H]1CN(C)C(=O)Nc1ccccc1	4	nt	nt	nt	6	nt
CN(C)CC(=O)Nc1ccc2c(c1)[C@H]1C[C@H](CC(=O)N3CCN(C)CC3)O[C@@H](CO)[C@H]1O2	2	nt	nt	nt	-1	nt
COCCn1c(SCc2ccc(F)cc2)nc2ccccc2c1=O	4	+	-5	0	-3	0
CC(=O)NC(=S)Nc1ccc(N2CCOCC2)c(S(=O)(=O)Nc2cc(Cl)ccc2Cl)c1	-1	64*	8	-1	0	2
CC1=NN(c2ccccc2)C(=O)C1=Cc1ccccc1	-2	nt	-4	nt	8	29*
CSCCC(NC(=O)c1ccco1)C(=O)NCCc1ccc(Cl)cc1 (centres undefined)	0	100*	9	0	-10	0
CCC(=O)N1CCC2(CC1)CN(Cc1cc(F)ccc1F)[C@@H](CO)c1[nH]c3cc(OC)ccc3c12	-1	nt	nt	nt	3	nt
Cc1noc(C)c1NC(=O)Nc1ccc2c(c1)C(=O)N([C@@H](C)CO)C[C@H](C)[C@H](CN(C)Cc1ccc(C(=O)O)cc1)O2	1	nt	nt	nt	0	nt
COc1ccccc1C(=O)N1C[C@H]2[C@@H](c3ccccc31)[C@@H](CO)N2C(=O)Cc1ccccc1	1	nt	nt	nt	21	nt
c1cc[n+](CCC[n+]2ccccc2)cc1	110*	-7	-1	0	0	-2
COc1ccc2c3c([nH]c2c1)[C@H](CO)N(C(=O)c1cccnc1)CC31CCN(Cc2ccccc2)CC1	3	nt	nt	nt	-1	nt
CN1[C@@H]2Cn3c(ccc(/C=C/c4ccccc4)c3=O)[C@H]1[C@@H](C(=O)NC1CCCCC1)[C@@H]2CO	nt	nt	nt	nt	-4	nt
CC1Cc2ccccc2N1S(=O)(=O)c1cccc(C(=O)Nc2cccnc2)c1 (centres undefined)	3	34*	4	nt	6	-2
COc1ccc(C#Cc2ccc([C@@H]3[C@H](CO)N4C(=O)CN(C(=O)NC(C)C)C[C@@H]34)cc2)cc1	1	nt	nt	nt	-1	nt
Cc1cccc(S(=O)(=O)N2CCCCN3[C@H](CO)[C@@H](c4ccc(-c5cccnc5)cc4)[C@@H]3C2)c1	5	nt	nt	nt	-5	nt
Cc1ccc(NC(=O)C2CCN(C(=O)c3cccs3)CC2)c(C)c1	34*	-3	7	-2	-1	1
SMILES	ERAP1 inh	CAL PDZ FP-1	PDI turbidity	CAL PDZ FP-2	ERp5 block	Rin1 Abl inh
COc1cc(SC)ccc1C(=O)N1CCN(Cc2ccc3c(c2)OCO3)CC1	2	46*	1	-1	-1	-1
COC(=O)[C@H](CC(C)C)N1Cc2cc(OC)cc(OC)c2-c2ccccc2S1(=O)=O	nt	51*	6	0	-1	3
CCN(CC)CCNC(=O)c1ccc(NC(=O)c2ccc(-n3cncn3)c([N+](=O)[O-])c2)cc1	100*	nt	-3	nt	-1	3
COC(=O)c1sccc1NC(=S)N1CCN(C)CC1	nt	+	7	0	-5	-2
COc1ccc(NC(=O)N(C)C[C@@H]2Oc3ccc(NC(=O)Nc4ccc(F)cc4)cc3CC(=O)N([C@H](C)CO)C[C@H]2C)cc1	6	nt	nt	nt	0	nt
Cc1sc2ncnc(Sc3ccccc3C(=O)O)c2c1C	-1	2	7	0	-1	-143
CN(C)C(=O)C[C@H]1C[C@H]2c3cc(NS(C)(=O)=O)ccc3O[C@H]2[C@H](CO)O1	0	nt	nt	nt	68*	nt
O=C(/C=C/c1ccccc1)NNC(=O)c1cccs1	-10	-2	3	-2	0	2
O=C(NC1CCCC1)N1CCCCN2[C@H](CO)[C@H](c3ccc(-c4cncnc4)cc3)[C@H]2C1	0	nt	nt	nt	3	nt
CN(C)/C=C1\C=C2C(=O)c3ccccc3N2C1=O	nt	56*	-3	1	-9	-142
CCC(=O)N[C@H]1C=C[C@H](CC(=O)NCc2ccccc2OC)O[C@@H]1CO	-2	nt	nt	nt	-2	nt
CCNC(=O)C[C@@H]1CC[C@@H](NC(=O)NC2CCCCC2)[C@@H](CO)O1	3	nt	nt	nt	3	nt
COc1ccc2c3c(n(C)c2c1)[C@@H](CO)N(C(C)=O)CC31CCN(Cc2cccnc2)CC1	-2	nt	nt	nt	1	nt
CC(C)CC#Cc1ccc([C@@H]2[C@H](CO)N3C(=O)CN(C(=O)CN4CCOCC4)C[C@@H]23)cc1	-2	nt	nt	nt	1	nt
COc1ccc2c3c([nH]c2c1)[C@H](CO)N(C(=O)NC(C)C)CC31CN(C(=O)C2CCCC2)C1	1	nt	nt	nt	67*	nt
CCCc1cc(=O)oc2c3c(cc(OCC(=O)N4CCC[C@H]4C(=O)O)c12)OC(C)(C)CC3	nt	43*	nt	0	1	0
Cc1ccc(CNC(=O)COC(=O)c2c(C)noc2C)cc1	nt	1	14	0	nt	-1
Cc1ccc(NC(=O)C2CCCN2C(=O)c2cccs2)c(C)c1 (centres undefined)	56*	-3	-3	-4	2	2
COc1ccc(NC(=O)Nc2nnc(C(C)(C)C)s2)cc1	1	47*	7	-1	-1	1
Cc1ccc(S(=O)(=O)N2CCOC2CNC(=O)C(=O)NCCCc2ccccc2)cc1 (centres undefined)	1	-2	2	0	0	-4
Cc1ccc([C@H]2C(C(=O)O)=CC[C@@H](c3ccc(C)cc3)N2S(=O)(=O)c2ccc(C)cc2)cc1	-2	-6	12	-2	-6	-2
c1ccc2nc(N3CCOCC3)c(N3CCCC3)nc2c1	2	71*	-1	9	2	-2
